According to ChEMBL document CHEMBL2203153, “Synthesis of novel azo-resveratrol, azo-oxyresveratrol and their derivatives as potent tyrosinase inhibitors” (Bioorg Med Chem Lett, 2012):

How the values were obtained:
[1] = biological target: T1, Tyrosinase (Agaricus bisporus) (UniProt O42713); assay: Inhibition of mushroom tyrosinase using L-tyrosine as substrate at 50 uM after 30 mins by spectrophotometric analysis
T1 sequence (whole entry): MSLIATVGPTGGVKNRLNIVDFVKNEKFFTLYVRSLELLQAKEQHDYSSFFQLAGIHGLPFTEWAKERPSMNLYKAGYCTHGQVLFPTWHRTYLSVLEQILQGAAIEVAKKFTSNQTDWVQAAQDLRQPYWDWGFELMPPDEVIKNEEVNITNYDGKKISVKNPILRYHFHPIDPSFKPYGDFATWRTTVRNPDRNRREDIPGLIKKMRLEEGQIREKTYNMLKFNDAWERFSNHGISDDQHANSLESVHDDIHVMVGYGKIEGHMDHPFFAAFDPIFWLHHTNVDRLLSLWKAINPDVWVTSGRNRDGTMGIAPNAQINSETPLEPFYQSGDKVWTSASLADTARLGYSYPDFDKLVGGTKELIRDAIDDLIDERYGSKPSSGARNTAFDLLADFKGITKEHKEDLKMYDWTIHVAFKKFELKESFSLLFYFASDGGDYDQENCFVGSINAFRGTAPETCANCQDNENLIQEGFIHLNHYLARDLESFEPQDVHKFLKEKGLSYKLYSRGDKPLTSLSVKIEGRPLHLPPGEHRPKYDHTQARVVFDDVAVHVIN
Outline: (§1)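 Mushroom tyrosinase (1000 units) was added to a mixture of 1 mM L-tyrosine and 50 mM phosphate buffer, pH 6.5, with test compound at the stated concentration. After 30 min at 25 °C, dopachrome formation was measured spectrophotometrically at OD492 and expressed as percent inhibition. Values are means ± S.E. of three experiments.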

[2] = biological target: T1, Tyrosinase (Agaricus bisporus); assay: (§2) Inhibition of mushroom tyrosinase using L-tyrosine as substrate after 30 mins by spectrophotometric analysis
Outline: (§3)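 Mushroom tyrosinase (1000 units) was added to assay mixture containing 1 mM L-tyrosine in 50 mM phosphate buffer, pH 6.5. Incubation ran 30 min at 25 °C, and dopachrome was read at 492 nm. Dose-dependent inhibition was run in triplicate at three doses. IC50 was taken from the inhibitor concentration versus product formation curve.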

[3] = biological target: T2, Tyrosinase (Agaricus bisporus, UniProt O42713); assay: as §2; outline: as §3
T2 sequence (O42713 whole entry): T1 sequence (whole entry)

[4] = biological target: T1, Tyrosinase (Agaricus bisporus); assay: Inhibition of mushroom tyrosinase using L-tyrosine as substrate at 30 uM after 30 mins by spectrophotometric analysis; outline: as §1
[5] = biological target: T1, Tyrosinase (Agaricus bisporus); assay: Inhibition of mushroom tyrosinase using L-tyrosine as substrate at 15 uM after 30 mins by spectrophotometric analysis; outline: as §1
[6] = biological target: T1, Tyrosinase (Agaricus bisporus); assay: Inhibition of mushroom tyrosinase using L-tyrosine as substrate at 80 uM after 30 mins by spectrophotometric analysis; outline: as §1
[7] = biological target: T1, Tyrosinase (Agaricus bisporus); assay: Inhibition of mushroom tyrosinase using L-tyrosine as substrate at 5 uM after 30 mins by spectrophotometric analysis; outline: as §1
[8] = biological target: T1, Tyrosinase (Agaricus bisporus); assay: Inhibition of mushroom tyrosinase using L-tyrosine as substrate at 20 uM after 30 mins by spectrophotometric analysis; outline: as §1
[9] = biological target: T1, Tyrosinase (Agaricus bisporus); assay: Inhibition of mushroom tyrosinase using L-tyrosine as substrate at 10 uM after 30 mins by spectrophotometric analysis
Outline: (§4)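 Mushroom tyrosinase (20 µL of 1000 units aqueous solution) in a 200 µL mixture with 1 mM L-tyrosine in 50 mM phosphate buffer, pH 6.5. Incubated 30 min at 25 °C; dopachrome read at 492 nm. Percent inhibition was measured at three doses per compound, in triplicate, to build dose–response curves.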

[10] = biological target: T1, Tyrosinase (Agaricus bisporus); assay: Inhibition of mushroom tyrosinase using L-tyrosine as substrate at 1 uM after 30 mins by spectrophotometric analysis; outline: as §4
[11] = biological target: T1, Tyrosinase (Agaricus bisporus); assay: Inhibition of mushroom tyrosinase using L-tyrosine as substrate at 0.5 uM after 30 mins by spectrophotometric analysis; outline: as §4

SMILES	inhibition [1] [%]	inhibition [2]	IC50 [3] [µM]	further results
COc1ccc(/N=N/c2cc(OC)ccc2OC)c(O)c1	6.38	–	–	–
COc1cc(/N=N/c2ccc(O)c(OC)c2)cc(OC)c1	1.03	–	–	–
COc1ccc(OC)c(/N=N/c2ccc(O)c(OC)c2)c1	0.44	–	–	–
COc1cc(/N=N/c2ccc(O)cc2)cc(OC)c1	56.2	Dose-dependent effect	50.2	inhibition [6]: 61.4%; inhibition [7]: 8.4%; inhibition [8]: 46%
Oc1ccc(/C=C/c2cc(O)cc(O)c2)cc1 [RESVERATROL]	–	Dose-dependent effect	26.6	inhibition [9]: 38%; inhibition [10]: 16.3%; inhibition [11]: 13.7%; inhibition [4]: 47.8%; inhibition [7]: 27.1%; inhibition [8]: 47.3%

More lines, main results first:

inhibition [1] [%]	inhibition [2]	IC50 [3] [µM]	SMILES	further results
72.8	Dose-dependent effect	36.3	Oc1ccc(/N=N/c2cc(O)cc(O)c2)cc1	inhibition [4]: 44.3%; inhibition [5]: 7.6%
48.5	–	–	COc1cc(/N=N/c2ccc(O)cc2O)cc(OC)c1	–
41.5	–	–	Oc1cc(O)cc(/N=N/c2ccc(O)cc2O)c1	–
27.8	–	–	COc1ccc(OC)c(/N=N/c2ccc(O)cc2O)c1	–
8.9	–	–	COc1cc(/N=N/c2ccc(O)cc2OC)cc(OC)c1	–
